In ChEMBL document CHEMBL4834405, “Structure-Based Design of High-Affinity Macrocyclic FKBP51 Inhibitors” (J Med Chem, 2021):

Experiments:
[1] = biological target: T1, Peptidyl-prolyl cis-trans isomerase FKBP5 (Homo sapiens, UniProt Q13451); test: (§1) Displacement of fluorescent tracer 5-(3-(4-((1S,5S,6S)-10-(3,5-dichlorophenylsulfonyl)-2-oxo-3-(pyridin-3-ylmethyl)-3,10-diazabicyclo[4.3.1]decan-5-yl)-1H-1,2,3-triazol-1-yl)propylcarbamoyl)-2-(6-(dimethylamino)-3-(dimethyliminio)-3H-xanthen-9-yl)benzoate from recombinant full length C-terminal FLAG-tagged FKBP51 (unknown origin) expressed in Escherichia coli BL21 (DE3) cells incubated for 30 mins by fluorescence polarisation competition binding assay
T1 sequence (Q13451 whole entry): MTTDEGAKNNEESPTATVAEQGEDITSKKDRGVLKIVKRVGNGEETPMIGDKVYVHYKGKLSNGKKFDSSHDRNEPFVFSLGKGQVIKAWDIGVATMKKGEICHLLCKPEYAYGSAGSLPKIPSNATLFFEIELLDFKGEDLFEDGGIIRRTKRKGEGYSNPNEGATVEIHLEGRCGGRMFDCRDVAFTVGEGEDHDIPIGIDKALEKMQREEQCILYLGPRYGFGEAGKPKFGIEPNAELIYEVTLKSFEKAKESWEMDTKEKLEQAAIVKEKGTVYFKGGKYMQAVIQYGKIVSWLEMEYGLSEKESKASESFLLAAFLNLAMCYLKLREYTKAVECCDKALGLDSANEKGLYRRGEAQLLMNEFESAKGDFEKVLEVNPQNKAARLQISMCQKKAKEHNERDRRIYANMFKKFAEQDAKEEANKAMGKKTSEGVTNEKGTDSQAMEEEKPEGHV

[2] = biological target: T2, Peptidyl-prolyl cis-trans isomerase FKBP4 (Homo sapiens, UniProt Q02790); test: as §1, with “FKBP52” for “FKBP51”
T2 sequence (Q02790 whole entry): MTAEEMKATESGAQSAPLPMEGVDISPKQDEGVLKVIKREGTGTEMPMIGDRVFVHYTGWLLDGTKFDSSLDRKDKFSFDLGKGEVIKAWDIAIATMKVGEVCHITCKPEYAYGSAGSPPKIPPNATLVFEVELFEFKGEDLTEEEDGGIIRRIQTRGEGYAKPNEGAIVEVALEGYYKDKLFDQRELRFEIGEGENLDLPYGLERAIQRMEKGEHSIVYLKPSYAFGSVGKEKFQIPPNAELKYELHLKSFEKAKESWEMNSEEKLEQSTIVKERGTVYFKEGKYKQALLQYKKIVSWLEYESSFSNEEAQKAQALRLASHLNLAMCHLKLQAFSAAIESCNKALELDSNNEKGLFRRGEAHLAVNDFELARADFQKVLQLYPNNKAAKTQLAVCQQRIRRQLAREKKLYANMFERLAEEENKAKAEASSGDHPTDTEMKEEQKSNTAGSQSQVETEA
Method in brief: (§2)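 Competitive FP in 150 mM NaCl, 20 mM HEPES pH 8.0, 0.002% Triton X-100. Ligand 1:1 serially diluted in DMSO and premixed with fluorescent tracer, tracer working solution 11.9 nM (FKBP12.6, 51FK1, 52FK1) or 5.95 nM (FKBP12) before final 10-fold dilution into protein. 30 min at room temperature, read at ex/em 535/590 nm. Weighted SD from at least two independent runs.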

[3] = (§3) Selectivity ratio of Kd for displacement of fluorescent tracer 5-(3-(4-((1S,5S,6S)-10-(3,5-dichlorophenylsulfonyl)-2-oxo-3-(pyridin-3-ylmethyl)-3,10-diazabicyclo[4.3.1]decan-5-yl)-1H-1,2,3-triazol-1-yl)propylcarbamoyl)-2-(6-(dimethylamino)-3-(dimethyliminio)-3H-xanthen-9-yl)benzoate from recombinant full length C-terminal FLAG-tagged FKBP52 (unknown origin) to Kd for displacement of fluorescent tracer 5-(3-(4-((1S,5S,6S)-10-(3,5-dichlorophenylsulfonyl)-2-oxo-3-(pyridin-3-ylmethyl)-3,10-diazabicyclo[4.3.1]decan-5-yl)-1H-1,2,3-triazol-1-yl)propylcarbamoyl)-2-(6-(dimethylamino)-3-(dimethyliminio)-3H-xanthen-9-yl)benzoate from recombinant full length C-terminal FLAG-tagged FKBP51 (unknown origin)
[4] = biological target: Peptidyl-prolyl cis-trans isomerase FKBP1A (Homo sapiens, UniProt P62942); test: as §1, with “FKBP12” for “FKBP51”, “([…])” for “(DE3)”; method in brief: as §2
Peptidyl-prolyl cis-trans isomerase FKBP1A, sequence (P62942 whole entry): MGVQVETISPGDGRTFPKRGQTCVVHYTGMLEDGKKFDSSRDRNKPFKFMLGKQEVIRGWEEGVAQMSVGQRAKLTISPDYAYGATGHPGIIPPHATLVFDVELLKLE

[5] = as §3, with “FJBP12” for “FKBP52 (unknown origin)”
[6] = biological target: Peptidyl-prolyl cis-trans isomerase FKBP1B (Homo sapiens, UniProt P68106); test: as §1, with “FKBP12.6” for “FKBP51”, “competition” for “competition binding”; method in brief: as §2
Peptidyl-prolyl cis-trans isomerase FKBP1B, sequence (P68106 whole entry): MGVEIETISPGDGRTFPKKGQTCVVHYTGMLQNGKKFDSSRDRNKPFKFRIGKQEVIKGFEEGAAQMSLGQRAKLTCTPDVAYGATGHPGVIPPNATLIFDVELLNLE

[7] = as §3, with “FKBP12.6” for “FKBP52”

Row | Compound | Kd [1] [nM] | Kd [2] [nM] | Selectivity ratio [3] | Kd [4] [nM] | Selectivity ratio [5] | Kd [6] [nM] | Selectivity ratio [7]
1 | COc1ccc(CC[C@H]2OC(=O)[C@@H]3CCCCN3C(=O)[C@@H](C3CCCCC3)c3cc(OC)c(OC)c(c3)OC[C@H](O)[C@@H](O)COc3cccc2c3)cc1OC | 17 | 3850 | 227 | 44 | 2.6 | 19 | 1.1
2 | COc1ccc(CC[C@H]2OC(=O)[C@@H]3CCCCN3C(=O)[C@@H](C3CCCCC3)c3cc(OC)c(OC)c(c3)OCCCOC/C=C\COc3cccc2c3)cc1OC | 144 | > 10000 | > 69 | 494 | 3.4 | 352 | 2.3
3 | COc1ccc(CC[C@H]2OC(=O)[C@@H]3CCCCN3C(=O)[C@@H](C3CCCCC3)c3cc(OC)c(c(OC)c3)OCC/C=C/COc3cccc2c3)cc1OC | 149 | > 10000 | > 67 | 1010 | 6.8 | 1080 | 7.2
4 | COc1ccc(CC[C@H]2OC(=O)[C@@H]3CCCCN3C(=O)[C@@H](C3CCCCC3)c3cc(OC)c(OC)c(c3)OC/C=C/COc3cccc2c3)cc1OC | 108 | 5390 | 49.9 | 212 | 1.9 | 216 | 2
5 | COc1ccc(CC[C@H]2OC(=O)[C@@H]3CCCCN3C(=O)[C@@H](C3CCCCC3)c3cc(OC)c(OC)c(c3)OCC/C=C/COc3cccc2c3)cc1OC | 113 | > 10000 | > 89 | 588 | 5.2 | 709 | 6.3
6 | COc1ccc(CC[C@H]2OC(=O)[C@@H]3CCCCN3C(=O)[C@@H](C3CCCCC3)c3cc(OC)c(OC)c(c3)OCC/C=C\COc3cccc2c3)cc1OC | 71 | > 10000 | > 141 | 139 | 2 | 116 | 1.6
7 | COc1ccc(CC[C@H]2OC(=O)[C@@H]3CCCCN3C(=O)[C@@H](C3CCCCC3)c3cc(OC)c(OC)c(c3)OCCCCCOc3cccc2c3)cc1OC | 46 | > 10000 | > 217 | 126 | 2.7 | 100 | 2.2
8 | COc1ccc(CC[C@H]2OC(=O)[C@@H]3CCCCN3C(=O)[C@@H](C3CCCCC3)c3cc(OC)c(c(OC)c3)OCCOC/C=C\COc3cccc2c3)cc1OC | – | > 10000 | – | 798 | – | 344 | –
9 | COc1ccc(CC[C@H]2OC(=O)[C@@H]3CCCCN3C(=O)[C@@H](C3CCCCC3)c3cc(OC)c(OC)c(c3)OCCOc3cccc2c3)cc1OC | 55 | 9090 | > 165 | 247 | 4.5 | 82 | 1.5
10 | COc1ccc(CC[C@H]2OC(=O)[C@@H]3CCCCN3C(=O)[C@@H](C3CCCCC3)c3cc(OC)c(OC)c(c3)OCCCOc3cccc2c3)cc1OC | 70 | 13200 | > 188 | 295 | 4.2 | 94 | 1.3
11 | COc1ccc(CC[C@H]2OC(=O)[C@@H]3CCCCN3C(=O)[C@@H](C3CCCCC3)c3cc(OC)c(c(OC)c3)OCCOc3cccc2c3)cc1OC | 68 | > 10000 | > 147 | 532 | 7.8 | 227 | 3.3
12 | COc1ccc(CC[C@H]2OC(=O)[C@@H]3CCCCN3C(=O)[C@@H](C3CCCCC3)c3cc(OC)c(c(OC)c3)OCC(O)C(O)COc3cccc2c3)cc1OC (mixture of isomers) | 12 | 795 | 66.2 | 79 | 6.5 | 85 | 7
13 | COc1ccc(CC[C@H]2OC(=O)[C@@H]3CCCCN3C(=O)[C@@H](C3CCCCC3)c3cc(OC)c(OC)c(c3)OCCOC/C=C/COc3cccc2c3)cc1OC | 62 | > 10000 | > 161 | 192 | 3.1 | 105 | 1.7
14 | COc1ccc(CC[C@H]2OC(=O)[C@@H]3CCCCN3C(=O)[C@@H](C3CCCCC3)c3cc(OC)c(OC)c(c3)OCCCOCCCCOc3cccc2c3)cc1OC | 103 | > 10000 | > 97 | 354 | 3.4 | 227 | 2.2
15 | COc1ccc(CC[C@H]2OC(=O)[C@@H]3CCCCN3C(=O)[C@@H](C3CCCCC3)c3cc(OC)c(c(OC)c3)OCCCCOc3cccc2c3)cc1OC | 89 | > 10000 | > 112 | 584 | 6.6 | 383 | 4.3
16 | COc1ccc(CC[C@H]2OC(=O)[C@@H]3CCCCN3C(=O)[C@@H](C3CCCCC3)c3cc(OC)c(c(OC)c3)OCCCOc3cccc2c3)cc1OC | 70 | > 10000 | > 142 | 744 | 10.6 | 446 | 6.3
17 | COc1ccc(CC[C@H]2OC(=O)[C@@H]3CCCCN3C(=O)[C@@H](C3CCCCC3)c3cc(OC)c(c(OC)c3)OCCCCCOc3cccc2c3)cc1OC | 119 | > 10000 | > 84 | 1490 | 12.5 | 849 | 7.1
18 | COc1ccc(CC[C@H]2OC(=O)[C@@H]3CCCCN3C(=O)[C@@H](C3CCCCC3)c3cc(OC)c(OC)c(c3)OCCOCCCCOc3cccc2c3)cc1OC | 61 | > 10000 | > 164 | 135 | 2.2 | 115 | 1.9
19 | COc1ccc(CC[C@H]2OC(=O)[C@@H]3CCCCN3C(=O)[C@@H](C3CCCCC3)c3cc(OC)c(c(OC)c3)OCCCOCCCCOc3cccc2c3)cc1OC | 75 | > 10000 | > 133 | 484 | 6.4 | 277 | 3.7
20 | COc1ccc(CC[C@H]2OC(=O)[C@@H]3CCCCN3C(=O)[C@@H](C3CCCCC3)c3cc(OC)c(c(OC)c3)OCCOC/C=C/COc3cccc2c3)cc1OC | – | > 10000 | – | 1010 | – | 715 | –
21 | COc1cccc([C@@H](CCc2ccc(OC)c(OC)c2)OC(=O)[C@@H]2CCCCN2C(=O)[C@H](c2cc(OC)c(OC)c(OC)c2)C2CCCCC2)c1 | 83 | > 10000 | – | 263 | – | 203 | –
